Series [1] relates to Raji. The series can be described thus: Inhibition of 12-O-tetradecanoylphorbol-13-acetate-induced EBV-early antigen activation in human Raji cells at 500 molar ratio after 48 hrs relative to TPA. In kind it is cell-based. Set-up: scale not given: the % may be the effect or the level left. Conditions: human gammaherpesvirus 4. A digest of the protocol:
(§1)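 Raji indicator cells kept 48 h at 37° in 1 ml medium with n-butyric acid (4 mM, co-inducer), TPA (20 ng/ml, […]) and test compound in DMSO, dosed as mol ratio to TPA. EA-positive cells were found by indirect immunofluorescence on smears with high-titer EBV-positive NPC patient sera. At least 500 cells counted per assay, repeated twice. Induction is expressed relative to the butyric acid+TPA positive control (100%).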

The nature of series [2]: Cytotoxicity against human Raji cells assessed as cell viability at 500 molar ratio. In kind it is cell-based. Particulars: read-out: Activity. A digest of the protocol:
(§2)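 Raji cell viability read in the same EBV-EA run: 48 h at 37° with n-butyric acid (4 mM) and TPA ([…]) plus test compound in DMSO, dosed as mol ratio to TPA. Viability is given alongside the relative EA activation values.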

A short description of series [3]: Cytotoxicity against human Raji cells assessed as cell viability at 10 molar ratio. In kind it is cell-based. Particulars: read-out: Activity. A digest of the protocol:
as §2

Series [4] relates to Raji. The series can be described thus: Inhibition of 12-O-tetradecanoylphorbol-13-acetate-induced EBV-early antigen activation in human Raji cells at 100 molar ratio after 48 hrs relative to TPA. On the set-up: scale not given: the % may be the effect or the level left. Particulars: human gammaherpesvirus 4. In kind it is cell-based. The method, boiled down:
as §1

Series [5] is described as follows: Cytotoxicity against human Raji cells assessed as cell viability at 1000 molar ratio. It counts as cell-based. Particulars: read-out: Activity. The method, boiled down: as §2
Series [6] deals with Raji. The series can be described thus: Inhibition of 12-O-tetradecanoylphorbol-13-acetate-induced EBV-early antigen activation in human Raji cells at 1000 molar ratio after 48 hrs relative to TPA. In kind it is cell-based. On the set-up: scale not given: the % may be the effect or the level left. Conditions: human gammaherpesvirus 4. A digest of the protocol: as §1
Series [7] in a line: Cytotoxicity against human Raji cells assessed as cell viability at 100 molar ratio. In kind it is cell-based. Conditions: read-out: Activity. A digest of the protocol: as §2
Series [8] concerns Raji. The series can be described thus: Inhibition of 12-O-tetradecanoylphorbol-13-acetate-induced EBV-early antigen activation in human Raji cells at 1 molar ratio after 48 hrs relative to TPA. It counts as cell-based. Set-up: scale not given: the % may be the effect or the level left. Particulars: human gammaherpesvirus 4. A digest of the protocol: as §1
The nature of series [9]: Cytotoxicity against human Raji cells assessed as cell viability at 1 molar ratio. In kind it is cell-based. Particulars: read-out: Activity. The method, boiled down: as §2
Series [10] deals with Raji. The series can be described thus: Inhibition of 12-O-tetradecanoylphorbol-13-acetate-induced EBV-early antigen activation in human Raji cells at 10 molar ratio after 48 hrs relative to TPA. It counts as cell-based. On the set-up: scale not given: the % may be the effect or the level left. Particulars: human gammaherpesvirus 4. The method, boiled down: as §1
Series [11] has as its system Mus musculus. The series can be described thus: Inhibition of DMBA-induced/TPA-promoted carcinogenesis in ICR mouse assessed as reduction of skin papillomas per mouse at 85 nmol administered twice weekly after 1 week of initiation measured after 20 weeks. In kind it is functional. On the set-up: scale not given: the % may be the effect or the level left. A digest of the protocol: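 Female ICR mice, 7 weeks old, 15 per group, had shaved backs. They were initiated with DMBA (100 µg, […]) in Me2CO, then promoted from 1 week later with TPA (1 µg, […]) in Me2CO twice weekly, with test agent given with TPA. Papilloma incidence and average papillomas per mouse were scored against the TPA-alone control.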

Regarding `CC1=CC[C@H](C(C)C)C=C1` [ALPHA-PHELLANDRENE], the Activity in series [1] was 93.7%; in [4] it was 100%; in series [6], 78.5%; in [8], 100%; in series [10], 100%. In addition, in series [2], the viability at 500 molar ratio is > 80%. Further, in [3], the viability at 10 molar ratio is > 80%. In addition, the viability at 1000 molar ratio in series [5] is > 80%. For the same compound, the viability at 100 molar ratio in series [7] was > 80%. For the same compound, the viability at 1 molar ratio in [9] is > 80%.

`C=C1CCC[C@]2(C)CC[C@@H](C(C)(C)O)C[C@@H]12` [BETA-EUDESMOL]: the Activity in [1] turned out to be 68.9%; in series [4], 83.8%; in series [6], 40.1%; in series [8], 100%; in [10] it was 100%. For the same compound, the viability at 500 molar ratio in series [2] was > 80%. Further, the viability at 10 molar ratio in series [3] is > 80%. Moreover, the viability at 1000 molar ratio in series [5] was > 80%. Besides, the viability at 100 molar ratio in series [7] was > 80%. Besides, in [9], the viability at 1 molar ratio was > 80%.

Consider `C=CCc1ccc(O)c(-c2ccc(O)c(CC=C)c2)c1` [HONOKIOL], for which the Activity in series [1] was 18.5%; in [4], 69.4%; in [6], 0%; in series [8], 100%; in [10] it was 90.1%. Besides, the viability at 500 molar ratio in series [2] is > 80%. Besides, the viability at 10 molar ratio in series [3] was > 80%. In addition, the viability at 1000 molar ratio in [5] was determined as 60%. The viability at 100 molar ratio in series [7] is > 80%. For the same compound, the viability at 1 molar ratio in series [9] was > 80%.

For the compound `C=CCc1ccc(O)c(-c2cc(CC=C)ccc2O)c1` [MAGNOLOL], the Activity in [1] amounted to 0%; in series [4], 31.2%; in [6], 0%; in [11] it was 40%; in series [8], 94.4%; in series [10] it was 56.9%. In addition, the viability at 500 molar ratio in series [2] is > 80%. Besides, the viability at 10 molar ratio in series [3] was > 80%. Moreover, the viability at 1000 molar ratio in [5] turned out to be 70%. In addition, the viability at 100 molar ratio in [7] is > 80%. For the same compound, the viability at 1 molar ratio in [9] is > 80%.

For the compound `C=CCc1ccc(O)c(-c2cc(CC=C)cc(C3C=C(C)CC[C@@H]3C(C)C)c2O)c1` (stereo partly specified) [MONOTERPENYL MAGNOLOL], the Activity in series [1] turned out to be 20.9%; in series [4] it was 82.6%; in series [6], 11.6%; in [8], 100%; in series [10], 100%. In [2], the viability at 500 molar ratio is > 80%. Also, the viability at 10 molar ratio in series [3] is > 80%. In addition, the viability at 1000 molar ratio in series [5] stood at 60%. Further, the viability at 100 molar ratio in series [7] was > 80%. For the same compound, the viability at 1 molar ratio in series [9] was > 80%.
